pEC50, pKi: −log10 of the molar value.
Experiments:
Rattus norvegicus [1] = assay: Calcium transport in vitamin-D deficient weanling rat intestine assessed as intestinal calcium level at 19 ug/kg, ip administered daily for 7 consecutive days measured 24 hrs after last dose; type: functional
Summary of the method: (§1)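 Vitamin D-deficient rats were kept on a low-calcium diet and dosed ip daily for 7 consecutive days in the last week, in 0.1 ml propylene glycol/ethanol (95:5), with vehicle-only controls. Measurements were taken 24 h after the final dose. Intestinal calcium transport was expressed as the rise in serosal/mucosal (S/M) ratio over vehicle, average ± SEM, with 5–6 rats per group.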

Vitamin D3 receptor [2] = target: T1, Vitamin D3 receptor (Rattus norvegicus, UniProt P13053); assay: Displacement of [3H]-1alpha,25(OH)2D3 from recombinant rat VDR by scintillation counting
T1 sequence (P13053 whole entry): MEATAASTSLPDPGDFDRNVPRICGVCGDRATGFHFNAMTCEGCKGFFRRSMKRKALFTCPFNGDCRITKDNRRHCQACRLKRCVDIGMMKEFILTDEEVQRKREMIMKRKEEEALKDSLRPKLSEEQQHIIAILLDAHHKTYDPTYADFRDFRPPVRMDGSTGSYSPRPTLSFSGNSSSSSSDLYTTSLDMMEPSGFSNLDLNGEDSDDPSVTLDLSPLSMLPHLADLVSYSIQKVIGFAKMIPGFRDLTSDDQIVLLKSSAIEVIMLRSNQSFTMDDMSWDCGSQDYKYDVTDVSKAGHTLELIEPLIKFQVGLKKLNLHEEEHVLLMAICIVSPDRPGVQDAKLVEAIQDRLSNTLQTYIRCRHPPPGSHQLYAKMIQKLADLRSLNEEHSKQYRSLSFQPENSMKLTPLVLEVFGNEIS
Summary of the method: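 It was incubated overnight on ice with 1 nM final [3H]-1α,25(OH)2D3 plus unlabeled ligand in ethanol (<10% final). Bound ligand was collected on hydroxylapatite, washed and counted by scintillation. […] Duplicates were run on two–three occasions.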

Rattus norvegicus [3] = assay: Calcium mobilization in vitamin-D deficient weanling rat bone assessed as increase in serum calcium level at 19 ug/kg, ip administered daily for 7 consecutive days measured 24 hrs after last dose relative to vehicle treated control; type: functional
Summary of the method: (§2)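 Vitamin D-deficient rats were kept on a low-calcium diet and in the final week dosed ip once daily for 7 consecutive days in 0.1 ml propylene glycol/ethanol (95:5). Controls received vehicle only. Serum Ca (mg/dL) was measured 24 h after the last dose and reported as the increase over vehicle-treated rats, average ± SEM, with 5–6 rats per group.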

HL-60 [4] = assay: Induction of human HL60 cell differentiation after 4 days by nitro blue tetrazolium reduction assay relative to 1alpha,25(OH)2D3; type: functional
Summary of the method: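 HL-60 cells were grown in RPMI-1640 with 10% FBS at 37 °C and 5% CO2, plated at 1.2×10^5 cells/plate, and treated in duplicate 18 h later (ethanol <0.2% final). After 4 days, NBT reduction was scored by counting formazan-positive cells among 200. […] The experiment was repeated 2–3 times.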

HL-60 [5] = assay: Induction of human HL60 cell differentiation after 4 days by nitro blue tetrazolium reduction assay; type: functional, cell-based; details: HL-60, 96 h
Rattus norvegicus [6] = assay: Calcium mobilization in vitamin-D deficient weanling rat bone assessed as increase in serum calcium level at 6.5 ug/kg, ip administered daily for 7 consecutive days measured 24 hrs after last dose relative to vehicle treated control; type: functional; summary of the method: as §2
Rattus norvegicus [7] = assay: Calcium transport in vitamin-D deficient weanling rat intestine assessed as intestinal calcium level at 2.1 ug/kg, ip administered daily for 7 consecutive days measured 24 hrs after last dose; type: functional; summary of the method: as §1
Vitamin D3 receptor [8] = target: T1, Vitamin D3 receptor; assay: Agonist activity at rat VDR in ROS 17/2.8 cells transfected with Cyp24a1 reporter plasmid assessed as increase in Cyp24a1 transcription after 16 hrs by luciferase reporter gene assay; type: functional, cell-based
Summary of the method: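 ROS 17/2.8 osteosarcoma (bone) cells stably carrying a Cyp24a1 promoter–luciferase reporter were given a range of doses. Cells were harvested 16 h after dosing and luciferase was read on a luminometer. Duplicates were run on two–three separate occasions.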

Rattus norvegicus [9] = assay: Calcium transport in vitamin-D deficient weanling rat intestine assessed as intestinal calcium level at 97 ug/kg, ip administered daily for 7 consecutive days measured 24 hrs after last dose; type: functional; summary of the method: as §1
Rattus norvegicus [10] = assay: Calcium mobilization in vitamin-D deficient weanling rat bone assessed as increase in serum calcium level at 2.1 ug/kg, ip administered daily for 7 consecutive days measured 24 hrs after last dose relative to vehicle treated control; type: functional; summary of the method: as §2
Rattus norvegicus [11] = assay: Calcium transport in vitamin-D deficient weanling rat intestine assessed as intestinal calcium level at 6.5 ug/kg, ip administered daily for 7 consecutive days measured 24 hrs after last dose; type: functional; summary of the method: as §1
Rattus norvegicus [12] = assay: Calcium mobilization in vitamin-D deficient weanling rat bone assessed as increase in serum calcium level at 97 ug/kg, ip administered daily for 7 consecutive days measured 24 hrs after last dose relative to vehicle treated control; type: functional; summary of the method: as §2
Rattus norvegicus [13] = assay: Calcium mobilization in vitamin-D deficient weanling rat bone assessed as increase in serum calcium level at 1.9 ug/kg, ip administered daily for 7 consecutive days measured 24 hrs after last dose relative to vehicle treated control; type: functional; summary of the method: as §2
Rattus norvegicus [14] = assay: Calcium mobilization in vitamin-D deficient weanling rat bone assessed as increase in serum calcium level at 22.8 ug/kg, ip administered daily for 7 consecutive days measured 24 hrs after last dose relative to vehicle treated control; type: functional; summary of the method: as §2
Rattus norvegicus [15] = assay: Calcium mobilization in vitamin-D deficient weanling rat bone assessed as increase in serum calcium level at 5.7 ug/kg, ip administered daily for 7 consecutive days measured 24 hrs after last dose relative to vehicle treated control; type: functional; summary of the method: as §2
Rattus norvegicus [16] = assay: Calcium transport in vitamin-D deficient weanling rat intestine assessed as intestinal calcium level at 0.7 ug/kg, ip administered daily for 7 consecutive days measured 24 hrs after last dose; type: functional; summary of the method: as §1
Rattus norvegicus [17] = assay: Calcium mobilization in vitamin-D deficient weanling rat bone assessed as increase in serum calcium level at 0.7 ug/kg, ip administered daily for 7 consecutive days measured 24 hrs after last dose relative to vehicle treated control; type: functional; summary of the method: as §2
Rattus norvegicus [18] = assay: Calcium mobilization in vitamin-D deficient weanling rat bone assessed as increase in serum calcium level at 0.2 ug/kg, ip administered daily for 7 consecutive days measured 24 hrs after last dose relative to vehicle treated control; type: functional; summary of the method: as §2
Rattus norvegicus [19] = assay: Calcium transport in vitamin-D deficient weanling rat intestine assessed as intestinal calcium level at 0.2 ug/kg, ip administered daily for 7 consecutive days measured 24 hrs after last dose; type: functional; summary of the method: as §1

pKi (Vitamin D3 receptor [2]) | pEC50 (HL-60 [5]) | pEC50 (Vitamin D3 receptor [8]) | Structure (SMILES) | Activity (Rattus norvegicus [1]) [mg/dL] | Activity (Rattus norvegicus [3]) [mg/dL] | Ratio EC50 (HL-60 [4]) | Activity (Rattus norvegicus [6]) [mg/dL] | Activity (Rattus norvegicus [7]) [mg/dL] | Activity (Rattus norvegicus [9]) [mg/dL] | Activity (Rattus norvegicus [10]) [mg/dL] | Activity (Rattus norvegicus [11]) [mg/dL] | Activity (Rattus norvegicus [12]) [mg/dL] | Activity (Rattus norvegicus [13]) [mg/dL] | Activity (Rattus norvegicus [14]) [mg/dL] | Activity (Rattus norvegicus [15]) [mg/dL] | Activity (Rattus norvegicus [16]) [mg/dL] | Activity (Rattus norvegicus [17]) [mg/dL] | Activity (Rattus norvegicus [18]) [mg/dL] | Activity (Rattus norvegicus [19]) [mg/dL]
8.70 | 8.22 | 8.70 | C=C1[C@H](O)CC(=C/C=C/CC(C)(C)C[C@@H](C)CCCC(C)(C)O)C[C@H]1O | 1 | 0.4 | 2 | 0.6 | 0 | 2.6 | 0.2 | 0.4 | 0.3 | – | – | – | – | – | – | –
8.00 | – | 7.52 | C=C1[C@H](O)CC(=C/C=C\CC(C)(C)C[C@@H](C)CCCC(C)(C)O)C[C@H]1O | – | – | – | 0.2 | – | – | – | 0.1 | – | – | – | – | – | – | – | –
– | – | – | C=C1[C@H](O)CC(=C/C=C/CCC[C@@H](C)CCCC(C)(C)O)C[C@H]1O | – | – | 100 | – | – | – | – | – | – | -0.2 | 0.2 | 0.1 | – | – | – | –
– | – | – | C=C1/C(=C\C=C2/CCC[C@]3(C)[C@@H]([C@H](C)CCCC(C)(C)O)CC[C@@H]23)C[C@@H](O)C[C@@H]1O [CALCITRIOL] | 5.9 | 3.9 | – | – | 4.2 | – | 1.9 | – | – | – | – | – | 2.8 | 1.3 | 0.5 | 4.2

— ChEMBL document CHEMBL1926520, “13,13-Dimethyl-des-C,D analogues of (20S)-1α,25-dihydroxy-2-methylene-19-norvitamin D₃ (2MD): total synthesis, docking to the VDR, and biological evaluation” (Bioorg Med Chem, 2011)
